Measured values taken from paper PMC6519384 (Andrology, 2018).

Legend:
[1] = test system: blood esterases; assay: Ex vivo addition of DMAU to blood in different blood collection tubes; type: in vitro ADME, human; conditions: for Reduction of conversion of DMAU to DMA in NaF tubes: NaF 15 mg/mL blood; for Reduction of conversion of DMAU to DMA in NaF tubes / DMA level: 60 min at RT; for DMA level: plain tube
Method in brief: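 Freshly drawn venous whole blood from healthy men is split into 2 mL aliquots in plain or esterase-inhibitor tubes, in duplicate. DMAU in methanol is added to 125–1000 ng/mL and held 30 or 60 min at 4 °C or 60 min at 23 °C before centrifugation. DMA is extracted twice with MTBE/hexane (50:50) and run by LC‑MS/MS. Duplicates are averaged and results given as % difference vs plain tube under the same conditions.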

[2] = DMAU added to serum with increasing NaF, DMA measured; type: in vitro ADME, human; conditions: Table S1, Experiment 3
[3] = Single oral dose of 200 mg DMAU in healthy men; type: in vivo, human; conditions: oral 200 mg DMAU
Method in brief: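 Fifteen healthy men took 200 mg DMAU orally after a meal, in castor oil/benzyl benzoate or as capsule powder. Ten blood draws over 24 h went into plain tubes (kept at RT) and NaF‑containing tubes (4 °C), each held 30 min before centrifugation. DMA and DMAU were measured by LC‑MS/MS. The plain minus NaF‑EDTA DMA difference was regressed on average DMAU, split at 10 ng/mL.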

[4] = DMAU 300 ng/mL, K2EDTA (1.8 mg/mL) tube, 30 min 4 °C
[5] = DMAU 300 ng/mL, K2EDTA (1.8 mg/mL) tube, 60 min 4 °C
[6] = DMAU 300 ng/mL, K2EDTA (1.8 mg/mL) tube, 60 min RT
[7] = DMAU 300 ng/mL, NaF (1.5 mg/mL) + Na2EDTA (3 mg/mL) tube, 30 min 4 °C
[8] = DMAU 300 ng/mL, NaF (1.5 mg/mL) + Na2EDTA (3 mg/mL) tube, 60 min 4 °C
[9] = DMAU 300 ng/mL, NaF (5 mg/mL) + K2Oxalate (4 mg/mL) tube, 60 min 4 °C
[10] = DMAU 300 ng/mL, NaF (5 mg/mL) + K2Oxalate (4 mg/mL) tube, 60 min RT
[11] = DMAU 300 ng/mL, P800 tube, 30 min 4 °C
[12] = DMAU 300 ng/mL, P800 tube, 60 min 4 °C
[13] = DMAU 300 ng/mL, P800 tube, 60 min RT
[14] = DMAU 600 ng/mL, K2EDTA (1.8 mg/mL) tube, 30 min 4 °C
[15] = DMAU 600 ng/mL, K2EDTA (1.8 mg/mL) tube, 60 min 4 °C
[16] = DMAU 600 ng/mL, K2EDTA (1.8 mg/mL) tube, 60 min RT
[17] = DMAU 600 ng/mL, NaF (1.5 mg/mL) + Na2EDTA (3 mg/mL) tube, 30 min 4 °C
[18] = DMAU 600 ng/mL, NaF (1.5 mg/mL) + Na2EDTA (3 mg/mL) tube, 60 min 4 °C
[19] = DMAU 600 ng/mL, NaF (1.5 mg/mL) + Na2EDTA (3 mg/mL) tube, 60 min RT
[20] = DMAU 600 ng/mL, NaF (5 mg/mL) + K2Oxalate (4 mg/mL) tube, 30 min 4 °C
[21] = DMAU 600 ng/mL, NaF (5 mg/mL) + K2Oxalate (4 mg/mL) tube, 60 min 4 °C
[22] = DMAU 600 ng/mL, NaF (5 mg/mL) + K2Oxalate (4 mg/mL) tube, 60 min RT
[23] = DMAU 600 ng/mL, P800 tube, 30 min 4 °C
[24] = DMAU 600 ng/mL, P800 tube, 60 min 4 °C
[25] = DMAU 600 ng/mL, P800 tube, 60 min RT

With `CCCCCCCCCCC(=O)O[C@H]1CC[C@H]2[C@H]3[C@H]([C@@H](C)C[C@]12C)[C@H]1CCC(=O)C=C1C[C@H]3C` [DMAU, dimethandrolone undecanoate] the “Reduction of conversion of DMAU to DMA in NaF tubes” value (“Reduction of conversion of DMAU” below) ([1]; DMAU 125 ng/mL) was 72%, the DMA level ([1]; DMAU 125 ng/mL) was 1.57 ng/mL and the “Reduction of conversion of DMAU” value ([1]; DMAU 250 ng/mL) was 61.3%. The DMA level ([1]; DMAU 250 ng/mL) was 2.79 ng/mL, the “% difference vs. Plain” value [1, 4] was −56.1% and the DMA [1, 4] was 1.4 ng/mL. The “% difference vs. Plain” value [1, 5] was −76.5%, the DMA [1, 5] was 1.4 ng/mL and the “% difference vs. Plain” value [1, 6] was “+15.2%”. The DMA [1, 6] was 9.7 ng/mL, the “% difference vs. Plain” value [1, 7] was −80.6% and the DMA [1, 7] was 0.6 ng/mL. The “% difference vs. Plain” value [1, 8] was −77.3%, the DMA [1, 8] was 1.3 ng/mL and the DMA ([1]; DMAU 300 ng/mL, NaF (5 mg/mL) + K2Oxalate (4 mg/mL) tube, 30 min 4 °C) was “LLOQ”. The “% difference vs. Plain” value [1, 9] was −82.2%, the DMA [1, 9] was 1 ng/mL and the “% difference vs. Plain” value [1, 10] was −31.9%. For the same compound, the DMA [1, 10] was 5.7 ng/mL, the “% difference vs. Plain” value [1, 11] was −78.1% and the DMA [1, 11] was 0.7 ng/mL. The “% difference vs. Plain” value [1, 12] was −84.2%, the DMA [1, 12] was 0.9 ng/mL and the “% difference vs. Plain” value [1, 13] was −20.6%. The DMA [1, 13] was 6.7 ng/mL, the DMA ([1]; DMAU 300 ng/mL, Plain tube, 30 min 4 °C) was 3.3 ng/mL and the DMA ([1]; DMAU 300 ng/mL, Plain tube, 60 min 4 °C) was 5.9 ng/mL. For the same compound, the DMA ([1]; DMAU 300 ng/mL, Plain tube, 60 min RT) was 8.4 ng/mL, the “Reduction of conversion of DMAU” value ([1]; DMAU 500 ng/mL) was 54.3% and the DMA level ([1]; DMAU 500 ng/mL) was 5.54 ng/mL. For the same compound, the “% difference vs. Plain” value [1, 14] was −17.1%, the DMA [1, 14] was 1.2 ng/mL and the “% difference vs. Plain” value [1, 15] was −46.4%. The DMA [1, 15] was 2.3 ng/mL, the “% difference vs. Plain” value [1, 16] was “+13.4%” and the DMA [1, 16] was 16.5 ng/mL. The “% difference vs. Plain” value [1, 17] was −30.0%, the DMA [1, 17] was 1 ng/mL and the “% difference vs. Plain” value [1, 18] was −43.5%. The DMA [1, 18] was 2.4 ng/mL, the “% difference vs. Plain” value [1, 19] was −29.4% and the DMA [1, 19] was 10.2 ng/mL. For the same compound, the “% difference vs. Plain” value [1, 20] was −38.7%, the DMA [1, 20] was 0.9 ng/mL and the “% difference vs. Plain” value [1, 21] was −72.7%. The DMA [1, 21] was 1.2 ng/mL, the “% difference vs. Plain” value [1, 22] was −34.1% and the DMA [1, 22] was 9.6 ng/mL. The “% difference vs. Plain” value [1, 23] was −42.5%, the DMA [1, 23] was 0.9 ng/mL and the “% difference vs. Plain” value [1, 24] was −67.1%. The DMA [1, 24] was 1.4 ng/mL, the “% difference vs. Plain” value [1, 25] was −25.9% and the DMA [1, 25] was 10.8 ng/mL. For the same compound, the DMA ([1]; DMAU 600 ng/mL, Plain tube, 30 min 4 °C) was 1.5 ng/mL, the DMA ([1]; DMAU 600 ng/mL, Plain tube, 60 min 4 °C) was 4.3 ng/mL and the DMA ([1]; DMAU 600 ng/mL, Plain tube, 60 min RT) was 14.5 ng/mL. For the same compound, the “Reduction of conversion of DMAU” value ([1]; DMAU 1000 ng/mL) was 48.8%, the DMA level ([1]; DMAU 1000 ng/mL) was 8.82 ng/mL and the “Reduction of overestimation of DMA by collecting blood into NaF tubes” value ([1]; increasing amounts of DMAU added to blood) was 30–85%. For the same compound, the “Conversion of DMAU to DMA in serum” value [2] was “no conversion”, the “Difference in DMA concentrations between plain and NaF‐EDTA tubes” value ([3]; DMAU concentrations above 10 ng/mL) was 22% and the “Mean difference in DMA concentrations between plain and NaF‐EDTA tubes” value ([3]; DMAU concentrations below 10 ng/mL) was about 0%.
